Source: PubChem (several laboratories)
This is a sample that favours compounds with a hit; in the whole collection about 1.2% have one here.
Fh CTSL1 inh: Fasciola hepatica cathepsin L1 inhibitors, primary screen, counter-screen for PFM18AAP inhibitor project, biochemical, QFRET, fluorogenic peptide substrate; recombinant F. hepatica cathepsin L1, Z-Leu-Arg-MCA fluorescence; inhibition, % at 5.96 µM; hit rate 0.49% among 300,000; AID 1906, 2009;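 active = inhibition above the mean of all tested compounds plus 3 SD, set per screening campaign, cut at about 17% in these data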;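 also: 0% = plate median of test compound wells and 100% = 1 µM Z-Phe-Ala-diazomethylketone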
UBC9 SUMO inh: inhibitors of in vitro SUMOylation cascade, primary screen, biochemical, HTRF, uHTS; SUMO-conjugating enzyme UBC9 (Homo sapiens), P63279; hit rate 0.36% among 290,000; inhibition, % at 35 µM; AID 2006, 2009; HTRF SUMOylation assay, SAE1/SAE2 + UBC9; in the data active = inhibition above about 50%, passing the limit was not always enough
NSD2 inh: NSD2 histone methyltransferase inhibitors, primary screen, biochemical, AlphaScreen, single concentration, set 2; Histone-lysine N-methyltransferase NSD2 (Homo sapiens), O96028; NSD2 peptide methylation, 120 min; inhibition, % at 12.5 µM; hit rate 0.54% among 310,000; AID 743445, 2014; in the data active = inhibition above about 50%
TDP2 absorb: human TDP2 enzyme inhibitors, primary screen, biochemical, epi absorbance, recombinant enzyme. Tyrosyl-DNA phosphodiesterase 2 (Homo sapiens), O95551. T5PNP hydrolysis, p-nitrophenol absorbance 415 nm. inhibition, % at 12.8 µM. hit rate 0.34% among 370,000. AID 720702, 2013;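 active = inhibition above the mean of all tested compounds plus 3 SD, set per campaign, cut at about 25% in these data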;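 also: 0% = DMSO with enzyme and 100% = buffer with substrate but no TDP2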
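System – recombinant human TDP2 · Amount – 120 nM TDP2 per well · Buffer or medium – Mg2+-containing Tris-HCl buffer, pH 7.5 · Reagent – T5PNP substrate, 5 mM · Dosing – 12.8 µM single point, 1% DMSO · Incubation – 2 h at 37 °C · Measured by – epi absorbance · Read-out basis – percent inhibition · Benchmarks – high control without enzyme, low control DMSO plus TDP2 · Repeats – singlicate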
TDP2 inh conf: human TDP2 enzyme inhibitors, retest, confirmation, biochemical, epi absorbance, recombinant enzyme; hit rate 22% among 1,100; AID 743263, 2014; absorbance read-out; shares compounds with TDP2 absorb; inhibition, % at 12.8 µM; in the data active = inhibition above about 25%;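 also: 0% = vehicle with enzyme and 100% = no enzyme buffer only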
Starred values were filed as active, the others as inactive; . = no result given; ! = repeats disagree.

SMILES	Fh CTSL1 inh	UBC9 SUMO inh	NSD2 inh	TDP2 absorb	TDP2 inh conf
CC1=NN(c2ccccc2)C(=O)C1C(=O)C(=O)Nc1ccc(F)cc1 (configuration not stated)	0.1	-6.4	-0.2	32.4*	6.6
Cn1c(CNc2ccc(O)cc2)nc2ccccc21	-9.2	60.4	3.2	35.2*	0.9
Cc1ccc(NC(=O)C2CCN(S(=O)(=O)c3ccc(F)cc3)CC2)cc1	-0.2	-3.9	-0.9	-0.3	.
O=C(CNc1cccc2ccccc12)N/N=C/C(Br)=C/c1ccccc1	1.9	48.9	-1.8	37.6*	-1.0
O=C(COC(=O)c1ccc(C(F)(F)F)cc1)NC(=O)NC1CCCC1	.	.	20.9	2.0	.
CCC(NC(=O)Nc1ccc(O)cc1)(C(F)(F)F)C(F)(F)F	-0.6	50.1	0.2	26.8*	5.2
O=C(c1ccc(Cl)c(S(=O)(=O)N2CCCCC2)c1)N1CCCC1	-2.0	14.7	-0.1	0.5	.
Cc1[nH]n(-c2ccccc2)c(=O)c1/C=N/N1C(=O)c2cccc3cccc(c23)C1=O	-0.9	15.1	-1.7	31.2*	7.2
CCOC(=O)N1CCN(C(=O)C[C@H]2C[C@@]3(C(=O)OC)C(=C[C@H](COCc4ccccc4)O[C@@H]3C)N(Cc3ccc4c(c3)OCO4)C2=O)CC1	.	.	.	-2.3	.
CCOC(=O)C(C)N1C(=O)S/C(=C\c2ccc(-c3ccccc3C(=O)O)o2)C1=O (configuration not stated)	9.0	34.0	49.4	-5.6	.
O=C(COC(=O)c1ccc([N+](=O)[O-])s1)NC(c1ccccc1)c1ccccc1	5.7	5.4	-2.5	-5.8	.
CCc1nc2c(OCCC3CCCCC3)cccn2c1N(C)C(=O)c1ccc(OC)cc1	.	.	-3.3	-10.2	.
Cc1ccccc1NC1=C/C(=N\S(=O)(=O)c2ccc(C(=O)O)cc2)c2ccccc2C1=O	103.8*	88.5*	139.2*	80.9*	75.0*
CCOc1ccc2nc(SCC(=O)NCC3CCCO3)c(C#N)cc2c1 (configuration not stated)	3.0	3.5	-4.1	27.4*	-2.2
COc1ccc2[nH]c(=O)c(C(c3nnnn3C3CCCCC3)N3CCN(C)CC3)cc2c1 (configuration not stated)	1.9	12.8	7.9	-7.8	.
O=C(Nc1ccc(F)c(Cl)c1)c1ccc2sc([C@@H]3O[C@H](CO)[C@H](O)[C@H](O)[C@H]3O)nc2c1	.	.	-2.7	16.1	.
N#CC1=C(N)Oc2n[nH]c(-c3cccnc3)c2C1c1cc(F)ccc1F (configuration not stated)	2.9	11.6	-1.3	51.5*	-11.6
CCC(Oc1ccccc1)C(=O)Nc1ccc(C)c(S(=O)(=O)N2CCOCC2)c1 (configuration not stated)	-2.9	.	-0.5	28.9*	4.8
COC(=O)C1=C(C)N(C)C(=NCc2ccc(OC)cc2)NC1c1cccc(C(F)(F)F)c1 (configuration not stated)	.	.	.	2.6	.
Cc1ccc(C(=O)Nc2ccccc2N2CCCC2)cc1	-2.6	9.0	0.7	-3.3	.
CC(C)(C)OC(=O)N[C@@H](COCc1ccccc1)C(=O)N[C@@H](CO)[C@H](O)[C@@H]1C[C@@H]1C(=O)NC1CC1	-2.8	-2.7	.	-2.8	.
CC(=O)N(Cc1ccccc1)c1nccs1	.	.	3.8	3.7	.
Cc1ccccc1NC1=C/C(=N\S(=O)(=O)c2cccs2)c2ccccc2C1=O	93.8*	73.3*	43.8	62.4*	75.0*
CSc1ccc(CN(C)CC(=O)Nc2c(F)cccc2F)cc1	1.7	2.1	4.2	28.7*	19.8
CC(C)NC(=S)N/N=C/c1ccc(N2CCOCC2)cc1	-0.2	-20.6	0.9	-1.4	.
SMILES	Fh CTSL1 inh	UBC9 SUMO inh	NSD2 inh	TDP2 absorb	TDP2 inh conf
COc1ccc(NC(=O)c2cc(-c3ccc(C)c(C)c3O)n[nH]2)cc1Cl	-0.8	4.2	-2.7	74.8*	2.1
CCOC(=O)c1cc2c(ccn2C)n1Cc1ccccc1C	0.8	35.1	27.9	26.0*	-14.8
O=S(=O)(Nc1c(O)ccc2ccccc12)c1ccc(F)cc1	-5.7	.	6.8	24.9*	-2.7
COC1=C(Nc2ccc(C)cc2)C(=O)c2ccccc2C1=O	-5.8	23.3	77.6*	55.0*	15.6
Cc1ccc(C)c(S(=O)(=O)Nc2ccc(O)c3ccccc23)c1	-1.3	67.4	6.0	42.2*	15.1
N/C(=N\N=C\c1ccc(Br)o1)c1nonc1N	3.9	8.3	2.0	30.5*	-0.9
COc1cc(/C=N/n2nnnc2N)ccc1OC(C)=O	.	25.4	1.7	-2.2	.
Nc1ccc(NC(=S)Nc2ccccc2)cc1	.	6.7	0.3	31.9*	1.1
Cc1nnc(N/N=C/c2ccc(-c3ccc(Br)cc3)o2)n1N	0.6	15.0	.	56.5*	1.3
CC(=O)c1ccc2c(c1)C1C=CCC1C(c1ccncc1)N2 (configuration not stated)	4.3	14.6	4.5	31.9*	14.2
CCOc1ccc(NC2=CC(=O)C(=O)c3ccccc32)cc1	.	.	18.1	32.3*	39.6*
C=CCSc1nnc(COc2ccc(=O)n(-c3ccccc3)n2)n1CC	-0.6	13.6	2.1	24.6*	5.8
COc1cc(/C=C/c2[nH]c(=O)[nH]c(=O)c2[N+](=O)[O-])cc([N+](=O)[O-])c1O	3.6	-7.2	12.7	31.1*	10.7
COc1ccc(C(=O)N/C(=C\c2ccccc2)C(=O)N2CCOCC2)cc1	0.3	3.4	-0.3	-17.9	.
COc1ccc(CC(=O)N/N=C(/C)CC(=O)N(C)c2ccccc2)cc1	3.0	6.6	-2.1	24.7*	4.7
C/C(=N/NS(=O)(=O)c1ccc(Br)cc1)c1c[nH]c2ccccc12	-1.1	1.8	4.0	24.6*	6.0
O=C(CCn1c(=O)oc2ccccc21)Nc1ccccc1	-0.3	18.1	-1.9	4.6	.
Cc1ccccc1S(=O)Cc1ccc(C(=O)N2CCN(C(=O)c3ccco3)CC2)o1 (configuration not stated)	0.9	-0.1	0.0	39.3*	-3.1
CCOC(=O)COc1nc(N(C)C)nc(N(C)C)n1	-0.9	0.0	-0.9	3.2	.
O=C(Nc1cccnc1)c1cccc(S(=O)(=O)N2CCc3ccccc32)c1	1.2	1.0	-1.7	-13.3	.
CCOC(=O)/C(=C\c1ccc(C)cc1)NC(=O)c1ccccc1	-1.5	3.0	12.0	-4.4	.
CC(C)C[C@H](NC(=O)OC(C)(C)C)C(=O)N[C@@H](CO)[C@H](O)[C@@H]1C[C@@H]1C(=O)N(C)C	12.9	-2.1	.	.	.
O=C(O)CN1C(=O)/C(=C\c2cc(Br)ccc2OCc2ccc(Cl)cc2)SC1=S	.	36.4	19.1	26.0*	17.4
Cc1cc(OC(=O)c2ccccc2)n(CCC#N)n1	0.3	-9.9	1.0	50.5*	10.7
N/C(=N\N=Cc1ccc2c(c1)OCO2)NN=Cc1ccc2c(c1)OCO2	.	.	0.4	44.0*	-6.8
CCOC(=O)c1c(C)[nH]c(C(=O)N(C)CC(=O)Nc2ccc(OCC)c(OCC)c2)c1C	.	.	-3.1	-13.8	.
FC(F)Oc1ccc(NC(=S)NCc2ccccc2)cc1	-3.9	-1.1	0.0	-1.2	.
